Legend:
[1] = Inhibition of 12-O-tetradecanoylphorbol-13-acetate-induced EBV-early antigen activation in human Raji cells assessed as EA activation per 32 pmol TPA after 48 hrs; format: cell-based, human gammaherpesvirus 4
How it was run: (§1)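 Raji cells at 10⁶ cells/mL were resuspended in RPMI 1640/10% FCS containing 4 mM n-butyric acid inducer, 32 pmol TPA (20 ng/mL) and 32, 16, 3.2 or 0.32 nmol compound (DMSO), then held 48 h at 37 °C. EA-positive cells were scored blind, at least 500 cells per assay. Activation is expressed as % of the TPA-only positive control (100%), mean ± SD. IC50 is given as mol ratio/TPA.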

[2] = system: Raji; test: Inhibition of 12-O-tetradecanoylphorbol-13-acetate-induced EBV-early antigen activation in human Raji cells assessed as EA activation at 10 molar ratio after 48 hrs relative to TPA; format: cell-based; design: scale not given: the % may be the effect or the level left; conditions: human gammaherpesvirus 4; how it was run: as §1
[3] = system: Raji; test: Inhibition of 12-O-tetradecanoylphorbol-13-acetate-induced EBV-early antigen activation in human Raji cells assessed as EA activation at 1000 molar ratio after 48 hrs relative to TPA; format: cell-based; design: scale not given: the % may be the effect or the level left; conditions: human gammaherpesvirus 4; how it was run: as §1
[4] = system: Raji; test: Inhibition of 12-O-tetradecanoylphorbol-13-acetate-induced EBV-early antigen activation in human Raji cells assessed as EA activation at 100 molar ratio after 48 hrs relative to TPA; format: cell-based; design: scale not given: the % may be the effect or the level left; conditions: human gammaherpesvirus 4; how it was run: as §1
[5] = Cytotoxicity against human Raji cells assessed as cell viability at 500 molar ratio after 48 hrs by trypan blue staining relative to TPA; format: cell-based; conditions: read-out: Activity
How it was run: (§2)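 Raji cells grown to 10⁶ cells/mL, pelleted, resuspended in RPMI 1640 with 10% FCS, 4 mM n-butyric acid, 32 pmol TPA (20 ng/mL in DMSO) plus test compound in DMSO (0.32–32 nmol; mole ratio to TPA 10–1000). After 48 h at 37 °C, cell number and viability were counted on a hemocytometer by Trypan Blue exclusion. At least 60% viability was required for valid EA data.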

[6] = Cytotoxicity against human Raji cells assessed as cell viability at 10 molar ratio after 48 hrs by trypan blue staining relative to TPA; format: cell-based; conditions: read-out: Activity; how it was run: as §2
[7] = system: Raji; test: Inhibition of 12-O-tetradecanoylphorbol-13-acetate-induced EBV-early antigen activation in human Raji cells assessed as EA activation at 500 molar ratio after 48 hrs relative to TPA; format: cell-based; design: scale not given: the % may be the effect or the level left; conditions: human gammaherpesvirus 4; how it was run: as §1
[8] = Cytotoxicity against human Raji cells assessed as cell viability at 1000 molar ratio after 48 hrs by trypan blue staining relative to TPA; format: cell-based; conditions: read-out: Activity; how it was run: as §2
[9] = Cytotoxicity against human Raji cells assessed as cell viability at 100 molar ratio after 48 hrs by trypan blue staining relative to TPA; format: cell-based; conditions: read-out: Activity; how it was run: as §2

## CC1=C(/C=C/C(C)=C/C=C/C(C)=C/C=C/C=C(C)/C=C/C=C(C)/C=C/C2=C(C)CCCC2(C)C)C(C)(C)CCC1 [BETA CAROTENE]
[1]
  IC50: 400 molar ratio
[2]
  Activity: 100%
[3]
  Activity: 9.1%

## COc1c(O)cc2c(c1CC=C(C)C)OC(=O)c1c(cc(O)c(CC=C(C)C)c1O)O2 [GARCINISIDONE A]
[1]
  IC50: 365 molar ratio
[2]
  Activity: 91.6%
[3]
  Activity: 0%
[4]
  Activity: 78.3%
[5]
  viability at 48 h, 500 molar ratio relative to TPA: > 80%
[6]
  viability at 48 h, 10 molar ratio relative to TPA: > 80%
[7]
  Activity: 44.2%
[8]
  viability at 48 h, 1000 molar ratio relative to TPA: 70%
[9]
  viability at 48 h, 100 molar ratio relative to TPA: > 80%

## COc1c(O)cc2c(c1CC=C(C)C)OC(=O)c1c(cc3c(c1O)C=CC(C)(C)O3)O2 [GARCINISIDONE B]
[1]
  IC50: 410 molar ratio
[2]
  Activity: 100%
[3]
  Activity: 0%
[4]
  Activity: 81.7%
[5]
  viability at 48 h, 500 molar ratio relative to TPA: > 80%
[6]
  viability at 48 h, 10 molar ratio relative to TPA: > 80%
[7]
  Activity: 50.6%
[8]
  viability at 48 h, 1000 molar ratio relative to TPA: 70%
[9]
  viability at 48 h, 100 molar ratio relative to TPA: > 80%

## CC(C)=CCc1c2c(c(O)c3c1Oc1cc(O)c4c(c1OC3=O)C=CC(C)(C)O4)C=CC(C)(C)O2 [GARCINISIDONE C]
[1]
  IC50: 370 molar ratio
[2]
  Activity: 93.5%
[3]
  Activity: 0%
[4]
  Activity: 72.2%
[5]
  viability at 48 h, 500 molar ratio relative to TPA: > 80%
[6]
  viability at 48 h, 10 molar ratio relative to TPA: > 80%
[7]
  Activity: 41.8%
[8]
  viability at 48 h, 1000 molar ratio relative to TPA: 70%
[9]
  viability at 48 h, 100 molar ratio relative to TPA: > 80%

## CC(C)=CCc1c(O)c2c(c3c1OC(C)(C)C=C3)Oc1cc(O)c3c(c1OC2=O)C=CC(C)(C)O3 [GARCINISIDONE D]
[1]
  IC50: 360 molar ratio
[2]
  Activity: 92.8%
[3]
  Activity: 0%
[4]
  Activity: 72%
[5]
  viability at 48 h, 500 molar ratio relative to TPA: > 80%
[6]
  viability at 48 h, 10 molar ratio relative to TPA: > 80%
[7]
  Activity: 40.4%
[8]
  viability at 48 h, 1000 molar ratio relative to TPA: 60%
[9]
  viability at 48 h, 100 molar ratio relative to TPA: > 80%

## CC(C)=CCc1c(O)c(CC=C(C)C)c2c(c1O)C(=O)Oc1c(cc(O)c3c1C=CC(C)(C)O3)O2 [GARCINISIDONE E]
[1]
  IC50: 350 molar ratio
[2]
  Activity: 90.2%
[3]
  Activity: 0%
[4]
  Activity: 71.1%
[5]
  viability at 48 h, 500 molar ratio relative to TPA: > 80%
[6]
  viability at 48 h, 10 molar ratio relative to TPA: > 80%
[7]
  Activity: 40%
[8]
  viability at 48 h, 1000 molar ratio relative to TPA: 70%
[9]
  viability at 48 h, 100 molar ratio relative to TPA: > 80%
